Values joined by “and” are separate entries in the source; they are usually repeats but may differ in a detail not shown here. Equal values may be shown once.
System: HEK-293T
Assay: Multiplex assay against HEK293T
Format: toxicity, cell-based
Conditions: human
Procedure, shortened: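 Live cells carried four stains from seeding: Hoechst33342, BioTracker Green Microtubule Cytoskeleton Dye, MitoTracker Red and Annexin V Alexa Fluor 680. They were imaged on a CQ1 microscope at 37°C and 5% CO2 after compound addition. Using CellPathfinder machine-learning gating, cells were split into Hoechst high-intensity objects or normal cells, normal cells into healthy, pyknosed or fragmented nuclei, and pyknosed cells into mitotic or apoptotic; tubulin, mitochondrial-mass and membrane-permeability phenotypes are per cents of healthy-nucleus cells.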

[1] = 12 h, 1 µM, compound concentration 1 uM
[2] = 12 h, 10 µM, compound concentration 10 uM
[3] = 24 h, 1 µM, compound concentration 1 uM
[4] = 24 h, 10 µM, compound concentration 10 uM
[5] = 48 h, 1 µM, compound concentration 1 uM
[6] = 48 h, 10 µM, compound concentration 10 uM

CC(C)(O)C(=O)N1CCN(c2ccc(C(F)(F)F)c(C3=C(c4c[nH]c5ccccc45)C(=O)NC3=O)c2)CC1
Population Apoptotic (%) [1]: 33% and 46%
Population Fragmented Nuclei (%) [1]: 4% and 5%
Population Healthy Nuclei (%) [1]: 78% and 76%
Population Hoechst High Intensity Objects (%) [1]: 8% and 7%
Population Membrane Permeable-Phenotype (%) [1]: 0%
Population Mitochondria Different-Phenotype (%) [1]: 43% and 58%
Population Mitotic Cells (%) [1]: 66% and 53%
Population Normal (%) [1]: 91% and 92%
Population Pyknosed Nuclei (%) [1]: 16% and 17%
Population Tubulin-Different-Phenotype (%) [1]: 28% and 30%
Total Cell Count [1]: 381 and 293
Population Apoptotic (%) [2]: 51% and 72%
Population Fragmented Nuclei (%) [2]: 4% and 3%
Population Healthy Nuclei (%) [2]: 74% and 75%
Population Hoechst High Intensity Objects (%) [2]: 10% and 7%
Population Membrane Permeable-Phenotype (%) [2]: 0%
Population Mitochondria Different-Phenotype (%) [2]: 61% and 90%
Population Mitotic Cells (%) [2]: 48% and 27%
Population Normal (%) [2]: 89% and 92%
Population Pyknosed Nuclei (%) [2]: 20% and 21%
Population Tubulin-Different-Phenotype (%) [2]: 62% and 63%
Total Cell Count [2]: 338 and 203
Population Apoptotic (%) [3]: 33% and 29%
Population Fragmented Nuclei (%) [3]: 8% and 5%
Population Healthy Nuclei (%) [3]: 74% and 79%
Population Hoechst High Intensity Objects (%) [3]: 5%
Population Membrane Permeable-Phenotype (%) [3]: 0%
Population Mitochondria Different-Phenotype (%) [3]: 32% and 48%
Population Mitotic Cells (%) [3]: 66% and 70%
Population Normal (%) [3]: 94%
Population Pyknosed Nuclei (%) [3]: 17% and 14%
Population Tubulin-Different-Phenotype (%) [3]: 19%
Total Cell Count [3]: 469 and 335
Population Apoptotic (%) [4]: 45% and 66%
Population Fragmented Nuclei (%) [4]: 6% and 2%
Population Healthy Nuclei (%) [4]: 71%
Population Hoechst High Intensity Objects (%) [4]: 4% and 7%
Population Membrane Permeable-Phenotype (%) [4]: 1% and 0%
Population Mitochondria Different-Phenotype (%) [4]: 48% and 84%
Population Mitotic Cells (%) [4]: 54% and 34%
Population Normal (%) [4]: 95% and 92%
Population Pyknosed Nuclei (%) [4]: 22% and 25%
Population Tubulin-Different-Phenotype (%) [4]: 43% and 60%
Total Cell Count [4]: 387 and 212
Population Apoptotic (%) [5]: 25% and 27%
Population Fragmented Nuclei (%) [5]: 9% and 10%
Population Healthy Nuclei (%) [5]: 79%
Population Hoechst High Intensity Objects (%) [5]: 2% and 5%
Population Membrane Permeable-Phenotype (%) [5]: 0%
Population Mitochondria Different-Phenotype (%) [5]: 21% and 29%
Population Mitotic Cells (%) [5]: 74% and 72%
Population Normal (%) [5]: 97% and 94%
Population Pyknosed Nuclei (%) [5]: 10%
Population Tubulin-Different-Phenotype (%) [5]: 14% and 15%
Total Cell Count [5]: 780 and 571
Population Apoptotic (%) [6]: 54% and 78%
Population Fragmented Nuclei (%) [6]: 8% and 9%
Population Healthy Nuclei (%) [6]: 71%
Population Hoechst High Intensity Objects (%) [6]: 8%
Population Membrane Permeable-Phenotype (%) [6]: 0%
Population Mitochondria Different-Phenotype (%) [6]: 53% and 71%
Population Mitotic Cells (%) [6]: 45% and 21%
Population Normal (%) [6]: 91%
Population Pyknosed Nuclei (%) [6]: 19%
Population Tubulin-Different-Phenotype (%) [6]: 25% and 40%
Total Cell Count [6]: 467 and 227

O=C1COc2nccc(-c3ccccc3F)c2CN1Cc1cc(C(F)(F)F)cc(C(F)(F)F)c1
Population Apoptotic (%) [1]: 31% and 51%
Population Fragmented Nuclei (%) [1]: 8% and 4%
Population Healthy Nuclei (%) [1]: 80% and 83%
Population Hoechst High Intensity Objects (%) [1]: 5% and 10%
Population Membrane Permeable-Phenotype (%) [1]: 0%
Population Mitochondria Different-Phenotype (%) [1]: 41% and 67%
Population Mitotic Cells (%) [1]: 68% and 48%
Population Normal (%) [1]: 94% and 89%
Population Pyknosed Nuclei (%) [1]: 10% and 11%
Population Tubulin-Different-Phenotype (%) [1]: 27% and 20%
Total Cell Count [1]: 397 and 333
Population Apoptotic (%) [2]: 38% and 57%
Population Fragmented Nuclei (%) [2]: 10% and 8%
Population Healthy Nuclei (%) [2]: 76% and 79%
Population Hoechst High Intensity Objects (%) [2]: 9% and 5%
Population Membrane Permeable-Phenotype (%) [2]: 0%
Population Mitochondria Different-Phenotype (%) [2]: 67% and 76%
Population Mitotic Cells (%) [2]: 61% and 42%
Population Normal (%) [2]: 90% and 94%
Population Pyknosed Nuclei (%) [2]: 13% and 12%
Population Tubulin-Different-Phenotype (%) [2]: 68% and 39%
Total Cell Count [2]: 475 and 382
Population Apoptotic (%) [3]: 21% and 59%
Population Fragmented Nuclei (%) [3]: 8% and 5%
Population Healthy Nuclei (%) [3]: 84% and 87%
Population Hoechst High Intensity Objects (%) [3]: 3% and 8%
Population Membrane Permeable-Phenotype (%) [3]: 0%
Population Mitochondria Different-Phenotype (%) [3]: 32% and 39%
Population Mitotic Cells (%) [3]: 78% and 40%
Population Normal (%) [3]: 96% and 91%
Population Pyknosed Nuclei (%) [3]: 7% and 6%
Population Tubulin-Different-Phenotype (%) [3]: 23% and 12%
Total Cell Count [3]: 517 and 428
Population Apoptotic (%) [4]: 52% and 36%
Population Fragmented Nuclei (%) [4]: 10% and 7%
Population Healthy Nuclei (%) [4]: 76% and 79%
Population Hoechst High Intensity Objects (%) [4]: 5%
Population Membrane Permeable-Phenotype (%) [4]: 0%
Population Mitochondria Different-Phenotype (%) [4]: 71% and 72%
Population Mitotic Cells (%) [4]: 47% and 63%
Population Normal (%) [4]: 94%
Population Pyknosed Nuclei (%) [4]: 13% and 12%
Population Tubulin-Different-Phenotype (%) [4]: 68% and 44%
Total Cell Count [4]: 520 and 492
Population Apoptotic (%) [5]: 27% and 38%
Population Fragmented Nuclei (%) [5]: 13% and 9%
Population Healthy Nuclei (%) [5]: 80% and 81%
Population Hoechst High Intensity Objects (%) [5]: 2% and 4%
Population Membrane Permeable-Phenotype (%) [5]: 0%
Population Mitochondria Different-Phenotype (%) [5]: 29% and 23%
Population Mitotic Cells (%) [5]: 72% and 61%
Population Normal (%) [5]: 97% and 95%
Population Pyknosed Nuclei (%) [5]: 6% and 8%
Population Tubulin-Different-Phenotype (%) [5]: 14% and 12%
Total Cell Count [5]: 743 and 574
Population Apoptotic (%) [6]: 44% and 56%
Population Fragmented Nuclei (%) [6]: 13% and 11%
Population Healthy Nuclei (%) [6]: 75% and 80%
Population Hoechst High Intensity Objects (%) [6]: 3% and 2%
Population Membrane Permeable-Phenotype (%) [6]: 0%
Population Mitochondria Different-Phenotype (%) [6]: 63% and 51%
Population Mitotic Cells (%) [6]: 55% and 43%
Population Normal (%) [6]: 96% and 97%
Population Pyknosed Nuclei (%) [6]: 11% and 7%
Population Tubulin-Different-Phenotype (%) [6]: 46% and 25%
Total Cell Count [6]: 713 and 669
